B1: Uridine-cytidine kinase 1 (Homo sapiens), Q9HA47 (protein)
chain: MASAGGEDCESPAPEADRPHQRPFLIGVSGGTASGKSTVCEKIMELLGQNEVEQRQRKVVILSQDRFYKVLTAEQKAKALKGQYNFDHPDAFDNDLMHRTLKNIVEGKTVEVPTYDFVTHSRLPETTVVYPADVVLFEGILVFYSQEIRDMFHLRLFVDTDSDVRLSRRVLRDVRRGRDLEQILTQYTTFVKPAFEEFCLPTKKYADVIIPRGVDNMVAINLIVQHIQDILNGDICKWHRGGSNGRSYKRTFSEPGDHPGMLTSGKRSHLESSSRPH
B2: UMP-CMP kinase (Homo sapiens), P30085 (protein)
chain: MKPLVVFVLGGPGAGKGTQCARIVEKYGYTHLSAGELLRDERKNPDSQYGELIEKYIKEGKIVPVEITISLLKREMDQTMAANAQKNKFLIDGFPRNQDNLQGWNKTMDGKADVSFVLFFDCNNEICIERCLERGKSSGRSDDNRESLEKRIQTYLQSTKPIIDLYEEMGKVKKIDASKSVDEVFDEVVQIFDKEG

Key:
Format in all cases: cell-based
[1] = substrate: O=c1ccn([C@@H]2O[C@H](CO)[C@@H](O)[C@H]2O)c(=O)[nH]1; assay: Ratio of Kcat to Km for UCK1 activity expressed in Huh7 cells; details: Homo sapiens; Huh-7
Method in brief: (§1)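 His-tagged human UCK-1 cloned from Huh-7 cells, assayed at 25°C by pyruvate kinase/lactate dehydrogenase coupling, NADH oxidation at 340 nm. Buffer 64 mM Tris-HCl pH 7.5, 1 mM ATP, Mg2+, phosphoenolpyruvate. Enzyme 41 nM, or 410 nM for 2′-C-methyl cytidines. Substrate concentration varied. Steady-state parameters reported as mean ± SD.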

[2] = substrate: O=c1ccn([C@@H]2O[C@H](CO)[C@@H](O)[C@H]2O)c(=O)[nH]1; assay: Activity of human UCK1 expressed in Huh7 cells assessed as phosphorylation by coupled enzyme assay; details: Huh-7; method in brief: as §1
[3] = substrate: Nc1ccn([C@@H]2O[C@H](COP(=O)(O)O)[C@@H](O)[C@H]2O)c(=O)n1; assay: (§2) Ratio of Kcat to Km for YMPK activity expressed in Huh7 cells; details: Homo sapiens; Huh-7
Method in brief: (§3)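 Human YMPK cloned from Huh-7 cells, 37°C, coupled pyruvate kinase/lactate dehydrogenase assay following NADH at 340 nm. Tris-HCl pH 7.5, 1 mM ATP, MgCl2. Enzyme 80 nM with natural monophosphates, 200 nM with the analog monophosphate. Monophosphate substrate concentration varied, steady-state parameters as mean ± SD.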

[4] = substrate: C[C@@]1(F)[C@H](O)[C@@H](COP(=O)(O)O)O[C@H]1n1ccc(N)nc1=O; assay: as §2; details: Homo sapiens; Huh-7; method in brief: as §3
[5] = substrate: Nc1ccn([C@H]2C[C@H](O)[C@@H](COP(=O)(O)O)O2)c(=O)n1; assay: as §2; details: Homo sapiens; Huh-7; method in brief: as §3
[6] = substrate: O=c1ccn([C@@H]2O[C@H](COP(=O)(O)O)[C@@H](O)[C@H]2O)c(=O)[nH]1; assay: as §2; details: Homo sapiens; Huh-7; method in brief: as §3
[7] = substrate: Nc1ccn([C@@H]2O[C@H](COP(=O)(O)O)[C@@H](O)[C@H]2O)c(=O)n1; assay: (§4) Activity of human YMPK expressed in Huh7 cells assessed as phosphorylation by coupled enzyme assay; details: Huh-7; method in brief: as §3
[8] = substrate: C[C@@]1(F)[C@H](O)[C@@H](COP(=O)(O)O)O[C@H]1n1ccc(N)nc1=O; assay: as §4; details: Huh-7; method in brief: as §3
[9] = substrate: Nc1ccn([C@H]2C[C@H](O)[C@@H](COP(=O)(O)O)O2)c(=O)n1; assay: as §4; details: Huh-7; method in brief: as §3
[10] = substrate: O=c1ccn([C@@H]2O[C@H](COP(=O)(O)O)[C@@H](O)[C@H]2O)c(=O)[nH]1; assay: as §4; details: Huh-7; method in brief: as §3

| Protein | kcat/Km [1] | Km [2] | kcat [2] | kcat/Km [3] | kcat/Km [4] | kcat/Km [5] | kcat/Km [6] | Km [7] | kcat [7] | kcat [8] | Km [9] | kcat [9] | Km [10] | kcat [10] |
| --- | --- | --- | --- | --- | --- | --- | --- | --- | --- | --- | --- | --- | --- | --- |
| B1 | 0.0013 µM⁻¹ s⁻¹ | 407 µM | 0.51 s⁻¹ |  |  |  |  |  |  |  |  |  |  |  |
| B2 |  |  |  | 0.54 µM⁻¹ s⁻¹ | 0.012 µM⁻¹ s⁻¹ | 0.036 µM⁻¹ s⁻¹ | 0.54 µM⁻¹ s⁻¹ | 56 µM | 30 s⁻¹ | 3.3 s⁻¹ | 837 µM | 30 s⁻¹ | 151 µM | 81 s⁻¹ |
